Source: PubChem
Sampled rows, rich in hits. Any-hit rate of the full collection: about 1%.
DDE Tn6 FP inh: inhibitors of Tn6 peptide binding to fibrin DD(E), primary screen, biochemical, fluorescence polarization, human fibrin, Tn6 probe. Fibrinogen beta chain (Homo sapiens), P02675. Fibrin DD(E) TRITC-Tn6 fluorescence polarization displacement. inhibition, % at 8.3 µM. hit rate 0.21% among 370,000. AID 720509, 2013;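 active = inhibition above a per-campaign cutoff: mean of compounds within control limits plus 3 SD, cut at about 15% in these data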;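 also: 0% = median of all compound wells on the plate and 100% = blocking peptide control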
PKA-R2B activ: activators of PKA-R2B holoenzyme, primary screen, biochemical, fluorescence polarization, Cy5-IP20, human; cAMP-dependent protein kinase catalytic subunit beta (Homo sapiens) + cAMP-dependent …; PKA-R2B holoenzyme dissociation; R2B truncated from residue 108, S112A mutant; 0% DMSO only, 100% 113 µM cGMP; activation, % at 11.4 µM; hit rate 0.079% among 340,000; AID 504700, 2011;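 active = activation above a cutoff set at the mean over all compounds plus 3 SD, cut at about 18% in these data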;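 also: higher means more holoenzyme dissociation and a rise in polarization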
Target sequence (P31323 whole entry, looked up, other chains not shown, the tested form may be a part): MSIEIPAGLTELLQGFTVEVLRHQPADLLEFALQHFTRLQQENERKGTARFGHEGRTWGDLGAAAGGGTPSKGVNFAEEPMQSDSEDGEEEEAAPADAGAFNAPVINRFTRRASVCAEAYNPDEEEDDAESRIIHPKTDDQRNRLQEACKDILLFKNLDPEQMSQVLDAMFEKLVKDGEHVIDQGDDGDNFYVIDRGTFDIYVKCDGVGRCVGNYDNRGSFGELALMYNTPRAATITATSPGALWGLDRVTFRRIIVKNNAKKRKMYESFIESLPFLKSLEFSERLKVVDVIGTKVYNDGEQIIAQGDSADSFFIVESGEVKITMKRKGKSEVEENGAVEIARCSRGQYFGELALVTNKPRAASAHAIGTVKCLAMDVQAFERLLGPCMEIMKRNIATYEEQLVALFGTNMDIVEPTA
Tn7 DDE FP: inhibitors of Tn7 peptide binding to fibrin DD(E), primary screen, biochemical, fluorescence polarization, human fibrin, Tn7 probe; Fibrinogen beta chain (Homo sapiens), P02675; hit rate 0.13% among 370,000; FP displacement of FITC-Tn7 peptide from fibrin DD(E); 0% = median of compound wells per plate; inhibition, % at 8.3 µM;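 active = inhibition above the mean of compounds falling within the control limits plus 3 SD of them, cut at about 14% in these data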;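 also: 0% = plate median of compound wells and 100% = 10 µM Aha-Tn7 peptide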
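assay system = human clot-derived fibrin DD(E) complex | quantity = Fibrin-DD(E) at 2 µM final | timing = 10 min preincubation, 3 h with tracer, room temperature | signal = fluorescence polarization | measure = percent inhibition | benchmarks = high control wells with 10 µM unlabelled Aha-Tn7 peptide (full inhibition) | replicates = singlicate testing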
Neddylation inh: inhibitors of cullin neddylation, primary screen, biochemical, TR-FRET, uHTS, NAE and Ubc12; NEDD8-conjugating enzyme Ubc12 (Homo sapiens) + NEDD8-activating enzyme E1 regulatory …; inhibition, % at 25 µM; hit rate 0.58% among 360,000; AID 651699, 2012; in the data active = inhibition above about 36%
PKA-R1A act: activators of PKA-R1A holoenzyme, primary screen, biochemical, fluorescence polarization, Cy5-IP20, bovine R1A, mouse PKAc; cAMP-dependent protein kinase type I-alpha regulatory subunit (Bos taurus) + …; PKA-R1A dissociation; scaled: DMSO 0%, 113 µM cGMP 100%; activation, % at 11.4 µM; hit rate 0.083% among 340,000; AID 504707, 2011;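 active = percent activation above the mean of all tested compounds plus 3 SD, cut at about 19% in these data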;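 also: higher means more PKAc released from R1A so a rise in polarization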
Tn7 DDE conf: inhibitors of Tn7 peptide binding to fibrin DD(E), confirmation, biochemical, fluorescence polarization, human fibrin, Tn7 probe. shares compounds with Tn7 DDE FP. FP displacement of TRITC-Tn7 peptide from DD(E); 0% set at plate's compound-well median. inhibition, % at 8.3 µM. hit rate 5% among 460. AID 720628, 2013;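 active = inhibition above the campaign cutoff, the mean of compounds within control limits plus 3 SD, cut at about 14% in these data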;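 also: 100% = median FP of high control wells holding Aha-Tn7 inhibitor peptide; displacers lower polarization since freed probe rises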
DDE Tn7 FP ctr: counter-screen for inhibitors of Tn7 peptide binding to fibrin DD(E); shares compounds with Tn7 DDE FP; TRITC-Tn7 probe displacement, fluorescence polarization; inhibition, % at 8.3 µM; hit rate 3% among 460;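 active = inhibition above the cutoff, the mean of compounds lying between the control bounds plus 3 SD of those compounds, cut at about 17% in these data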;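 also: 0% = median of compound sample wells and 100% = excess unlabeled Aha-Tn7 peptide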
The depositor's hits bear a star; · = no result given.

SMILES | DDE Tn6 FP inh | PKA-R2B activ | Tn7 DDE FP | Neddylation inh | PKA-R1A act | Tn7 DDE conf | DDE Tn7 FP ctr
COc1ccc(S[C@]2(C(=O)N3CCN(c4ncccn4)CC3)CC(=O)N(P(=O)(OC)OC)[C@@H]2c2ccc(OC)cc2)cc1 | -2 | · | 0 | · | · | · | ·
COc1ccc(NC(=O)CN2C(=O)C(C)Oc3ccccc32)cc1OC (stereo unspecified) | 2 | 4 | 14* | 1 | -3 | -1 | -3
O=C(CSc1nc2c(cnn2-c2ccc(F)cc2)c(=O)[nH]1)N1CCCCC1 | 3 | -2 | 15* | 7 | -1 | 1 | 0
CN(C)S(=O)(=O)N1CCC(Oc2ccc(C(=O)NCc3cnn(C)c3)cc2)CC1 | -1 | 10 | 14* | 5 | -6 | 7 | 0
O=C(CSc1nnc(NC(=O)C2CC(=O)N(c3ccc(F)cc3)C2)s1)NC1CCCC1 (stereo unspecified) | 10 | 0 | 14* | -2 | -7 | 9 | 4
O=C(CN1CCN(Cc2ccccc2)CC1)N/N=C\c1ccccc1[N+](=O)[O-] | 0 | · | 7 | · | · | · | ·
O=C(C(=O)N1CCN(S(=O)(=O)c2ccc(Cl)cc2)CC1)c1cccc(C(F)(F)F)c1 | -5 | · | 0 | · | · | · | ·
O=C(CSc1nc(-c2ccccc2)cc(=O)[nH]1)Nc1ccc(F)c(F)c1 | 1 | 1 | 14* | -4 | 0 | 1 | -3
COc1cccc(/C=C2\CC3(OC(=O)c4ccc(F)cc4)CCCN2C3)c1 (stereo unspecified) | 1 | · | -5 | · | · | · | ·
COc1cc([N+](=O)[O-])ccc1NC(=S)NNC(=O)CCC(=O)Nc1ccccc1Cl | 5 | 3 | 15* | -35 | 3 | 7 | -1
CCOc1ccc(/C=N/n2c(SC)nnc(C(C)(C)C)c2=O)cc1 | 0 | 3 | 15* | 0 | -10 | 0 | 1
CCCCn1c(N)c(N(CCOC)C(=O)C2CCN(S(=O)(=O)c3ccc(F)cc3)CC2)c(=O)[nH]c1=O | -2 | 4 | 17* | 6 | -5 | 0 | -4
Cc1cc(NC(=O)COC(=O)c2ccc(OC(F)(F)F)cc2)no1 | 3 | -10 | 16* | -10 | 1 | 8 | 2
CC(NC(=O)COC(=O)[C@@H]1CCCN1S(=O)(=O)c1ccccc1F)C12CC3CC(CC(C3)C1)C2 (stereo partly specified) | 3 | -3 | 14* | 0 | 1 | 0 | 0
O=C1N[C@@H](c2ccccc2)COC(=O)[C@@H](Cc2ccc(F)cc2)CC/C=C/C[C@H]1CC(=O)N(CCO)Cc1ccccc1 | -1 | -3 | 5 | 6 | -2 | · | ·
Cc1ccc(-c2c(C#N)c(N)n(-c3ccc(Cl)cc3)c(=O)c2C#N)cc1 | 3 | · | 14* | -226 | · | -3 | -7
CCOC(=O)C1=CCN(S(=O)(=O)c2cccc(Cl)c2)C1c1cccc(Cl)c1 (stereo unspecified) | -1 | · | 16* | · | · | -5 | -9
Cc1ccc(OCc2nnc(SCC(=O)Nc3ccc(S(=O)(=O)Nc4cc(C)nc(C)n4)cc3)n2Cc2ccco2)cc1 | 1 | · | -2 | · | · | · | ·
CN(CCOC(=O)CCCc1ccccc1)C1CN(Cc2cn(Cc3ccccc3F)nn2)S(=O)(=O)C1 (stereo unspecified) | -3 | · | -4 | · | · | · | ·
CCC1(c2ccccc2)NC(=O)N(CC(=O)Nc2ccc(OC)nc2)C1=O (stereo unspecified) | -2 | 2 | 22* | 13 | -5 | 5 | -4
C[C@H]1[C@@H](NC(=O)C#Cc2ccccc2)CC[C@@]23CCCN2C(=O)CCC[C@@H]13 | 5 | · | -7 | · | · | · | ·
O=C(Cn1c(Cc2ccccc2)nc2ccccc21)NCc1ccc2c(c1)OCO2 | -1 | -16 | 15* | 1 | -17 | 0 | -2
FC(F)C(F)(F)Oc1cccc(Nc2nccn3c(-c4ccc5ccccc5c4)cnc23)c1 | -6 | · | -1 | · | · | · | ·
CCOC(=O)c1sc(N(Cc2ccccc2)C(=O)COC(=O)c2ccccc2O)nc1C | -5 | -3 | 1 | 7 | 7 | · | ·
COC(=O)[C@]12C[C@H](CC(=O)N3CCC(c4ccccc4)CC3)C(=O)N(Cc3ccc(Cl)cc3Cl)C1=C[C@H](COCc1ccccc1)O[C@@H]2C | -4 | · | -6 | · | · | · | ·
SMILES | DDE Tn6 FP inh | PKA-R2B activ | Tn7 DDE FP | Neddylation inh | PKA-R1A act | Tn7 DDE conf | DDE Tn7 FP ctr
CCOC(=O)NC(=O)C(/C=N/c1sccc1C(=O)OC)=C(\C)O | 1 | · | 29* | -26 | · | -4 | -8
C[C@@H]1COc2cc(N3CCOCC3)ccc2S(=O)(=O)N1 | 9 | · | 4 | · | · | · | ·
CC1CCC2(CC1)CCC2NCc1ccc(Cl)c(Cl)c1 (stereo unspecified) | -1 | · | 4 | · | · | · | ·
CCOC(=O)[C@]12CCCC3=C1N(CCC3)C(=O)[C@@H](CC(=O)N1CCN(C(=O)C3CC3)CC1)C2 | -2 | · | 1 | · | · | · | ·
CCN(CC)S(=O)(=O)c1cccc(-c2nnc(SCc3ncc(-c4ccccc4)o3)n2C)c1 | 5 | -10 | 15* | 0 | -4 | -4 | -10
Cc1ccc(-n2c(SCC(=O)Nc3ccc4c(c3)OCCO4)nnc2-c2ccccn2)cc1 | 6 | · | 1 | · | · | · | ·
CC1CCC(NC(=O)c2cc3c(=O)n(C)c4ccccc4c3n2C)CC1 (stereo unspecified) | 11 | 8 | 14* | 10 | -1 | 1 | -2
NS(=O)(=O)c1ccc(N/N=C/c2cn(-c3ccccc3)nc2-c2cccs2)cc1 | -6 | 3 | 14* | · | -1 | 8 | 1
Cc1c(C(=O)NCC2CCCO2)oc2ccccc12 (stereo unspecified) | 1 | -1 | 7 | -15 | 2 | · | ·
CCOc1ccc(-n2c(SCC(=O)NN=Cc3ccc(C(=O)O)cc3)nnc2-c2cccnc2)cc1 | -3 | · | -6 | · | · | · | ·
N#CC1=C2C=Cc3ccccc3N2CCCC1=O | 5 | -4 | 16* | -19 | -6 | 2 | 0
NC(=O)c1nsc(C(=O)N(c2ccc(F)cc2)C(C(=O)NCC2CCCO2)c2ccc3ncccc3c2)c1N (stereo unspecified) | 8 | 1 | 7 | · | 5 | · | ·
